According to paper PMC9614283 (Journal of medicinal chemistry, 2017):

Columns and labels:
human recombinant PDE5A1 = human recombinant PDE5A1 (Homo sapiens, UniProt O76074); test: PDE5 fluorescent; assay type: biochemical
How it was run: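 Reactions ran 60 min at room temperature with 0.1-0.45 ng PDE5, 100 nM FAM-cGMP or FAM-cAMP substrate and test compound. Binding agent was then added for 60 min at room temperature, and fluorescence was read at ex 485/em 528 nm and converted to polarisation. Each concentration was run in duplicate. Activity was normalised between no compound (100%) and no enzyme and no compound (0%). IC50 came from sigmoidal non-linear regression; values are average ± S.E.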

AD mouse models = conditions: pharmacological treatment of two different AD mouse models; cited from earlier work
PDE6C [1] = molecular target: T1, PDE6C (Homo sapiens, UniProt P51160); conditions: read-out: PDE6C IC50; recombinant human enzyme; cited from earlier work
T1 sequence (P51160 whole entry): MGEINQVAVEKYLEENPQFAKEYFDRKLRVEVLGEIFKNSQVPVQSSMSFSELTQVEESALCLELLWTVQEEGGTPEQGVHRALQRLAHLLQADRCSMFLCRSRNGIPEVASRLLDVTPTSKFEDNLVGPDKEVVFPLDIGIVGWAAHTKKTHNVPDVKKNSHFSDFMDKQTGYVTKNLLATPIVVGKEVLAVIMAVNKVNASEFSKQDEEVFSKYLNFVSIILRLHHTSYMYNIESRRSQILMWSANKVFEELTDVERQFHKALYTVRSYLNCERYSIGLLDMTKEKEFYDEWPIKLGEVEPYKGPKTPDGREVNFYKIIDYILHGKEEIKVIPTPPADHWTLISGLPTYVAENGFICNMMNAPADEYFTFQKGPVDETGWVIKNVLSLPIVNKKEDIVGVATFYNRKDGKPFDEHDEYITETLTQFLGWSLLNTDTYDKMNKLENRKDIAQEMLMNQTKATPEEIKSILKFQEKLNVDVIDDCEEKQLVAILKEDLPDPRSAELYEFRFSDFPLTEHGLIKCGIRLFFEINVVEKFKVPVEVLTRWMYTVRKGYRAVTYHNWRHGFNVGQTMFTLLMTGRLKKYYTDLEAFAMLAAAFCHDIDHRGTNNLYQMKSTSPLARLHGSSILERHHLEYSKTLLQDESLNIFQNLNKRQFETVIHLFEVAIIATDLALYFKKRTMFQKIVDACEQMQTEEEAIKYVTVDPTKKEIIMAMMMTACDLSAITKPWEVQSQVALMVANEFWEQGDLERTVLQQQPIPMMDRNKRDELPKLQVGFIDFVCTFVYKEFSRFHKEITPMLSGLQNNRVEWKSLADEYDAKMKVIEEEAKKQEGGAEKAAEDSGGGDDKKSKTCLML

[2] = tested on: cGMP levels in the hippocampus of mice; conditions: dosed at 3 mg/kg; cited from earlier work
[3] = tested on: hippocampal long-term potentiation (LTP); test: Hippocampal slice LTP electrophysiology, acute bath perfusion; assay type: cell-based, mice; conditions: 50 nM bath perfusion
[4] = tested on: cGMP levels in the hippocampus of mice; test: Hippocampal cGMP levels after foot shock; assay type: in vivo; conditions: WT mice, 3 mg/kg ip, 180 s after foot shock; not significant (p = 0.097)
How it was run: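 Male and female C57Bl6 mice, 2-3 months old (20-25 g), received 3 mg/kg i.p. in 2% DMSO & 2% Tween, or vehicle alone. Foot shock was given 30 min later. Mice were killed by cervical dislocation and decapitation 10 s, 1 min or 3 min after shock. Hippocampi were snap-frozen. cGMP was measured by enzyme immunoassay in duplicate and normalised to BCA protein. n=3 per group; t-test/2-way ANOVA.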

PDE6C [5] = molecular target: T1, PDE6C; test: PDE6 fluorescent; assay type: biochemical; conditions: PDE6C vs PDE5A1

## COc1ccc(CNc2c3c(nc4ccccc24)CCN(C(C)=O)C3)cc1Cl [17a, 1-(10-((3-Chloro-4-methoxybenzyl)amino)-3,4-dihydrobenzo[b][1,6]naphthyridin-2(1H)-yl)ethan-1-one]
Human recombinant PDE5A1
  IC50: 110 ± 3.3 nM

## COc1ccc(CNc2c(CO)cnc3c(C4CC4)cc(C#N)cc23)cc1Cl [compound 1]
AD mouse models
  learning and memory: rescues learning and memory
PDE6C [1]
  IC50: 339 nM
[2]
  cGMP in the hippocampus of mice: elevation

## COc1ccc(CNc2c3c(nc4ccc(C#N)cc24)CCN(C(C)=O)C3)cc1Cl [compound 6c, 2-Acetyl-10-[(3-chloro-4-methoxybenzyl)amino]-1,2,3,4-tetrahydrobenzo[b][1,6]naphthyridine-8-carbonitrile]
[3]
  effect on LTP in WT slices: did not have any effect
[4]
  increase of hippocampal cGMP levels: slight increase

## CCN1Cc2nc3ccc(C#N)cc3c(NCc3ccc(OC)c(Cl)c3)c2C1=O [compound 24a, 9-((3-Chloro-4-methoxybenzyl)amino)-2-ethyl-1-oxo-2,3-dihydro-1H-pyrrolo[3,4-b]quinoline-7-carbonitrile]
PDE6C [5]
  selectivity for PDE5 versus PDE6: ~ 100 fold
